Values belong to the compound of their own block, whether it stands above or below them. Calls of active or inactive are those of the source. No cut-off for these calls is given here.
Experiments:
[1] = test system: A 172; test: Induction of morphological changes in human A172 cells assessed as necroptotic cell death at 20 uM measured after 48 hrs by Giemsa-staining based microscopic analysis; assay type: functional
[2] = test system: U-87 MG; test: Up regulation of SLC7A11 gene expression in human U87MG cells at 16 uM incubated for 4 hrs followed by bromouridine addition during last 30 mins of incubation by TRIzol-reagent based Bru-Seq analysis relative to control; assay type: functional, U-87MG ATCC
In short: (§1)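 U87MG cells treated 4 h with test compound (10 or 16 μM, as per line) or DMSO; 2 mM bromouridine added for final 30 min. Total RNA isolated with TRIzol, Bru-labelled nascent RNA captured with anti-BrdU antibody magnetic beads and sequenced; transcript abundance (RPKM) compared with DMSO control. Single experiment.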

[3] = test system: U-87 MG; test: Up regulation of NMRAL2P gene expression in human U87MG cells at 16 uM incubated for 4 hrs followed by bromouridine addition during last 30 mins of incubation by TRIzol-reagent based Bru-Seq analysis relative to control; assay type: functional, U-87MG ATCC
In short: (§2)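 U87MG cells exposed to compound or DMSO vehicle for 4 h, with 2 mM bromouridine added for the final 30 min. Total RNA isolated with TRIzol; Bru-labelled nascent RNA captured on anti-BrdU antibody-conjugated magnetic beads and sequenced. Transcript abundance expressed as RPKM relative to DMSO. Experiment performed once.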

[4] = test system: U-87 MG; test: Up regulation of HSPA1B gene expression in human U87MG cells at 16 uM incubated for 4 hrs followed by bromouridine addition during last 30 mins of incubation by TRIzol-reagent based Bru-Seq analysis relative to control; assay type: functional, U-87MG ATCC; in short: as §2
[5] = test system: U-87 MG; test: Up regulation of HSPH1 gene expression in human U87MG cells at 16 uM incubated for 4 hrs followed by bromouridine addition during last 30 mins of incubation by TRIzol-reagent based Bru-Seq analysis relative to control; assay type: functional, U-87MG ATCC; in short: as §2
[6] = test system: U-87 MG; test: Up regulation of BAG3 gene expression in human U87MG cells at 16 uM incubated for 4 hrs followed by bromouridine addition during last 30 mins of incubation by TRIzol-reagent based Bru-Seq analysis relative to control; assay type: functional, U-87MG ATCC; in short: as §2
[7] = test system: U-87 MG; test: Up regulation of FTH1 gene expression in human U87MG cells at 16 uM incubated for 4 hrs followed by bromouridine addition during last 30 mins of incubation by TRIzol-reagent based Bru-Seq analysis relative to control; assay type: functional, U-87MG ATCC; in short: as §2
[8] = test system: U-87 MG; test: Down regulation of BIRC3 gene expression in human U87MG cells at 16 uM incubated for 4 hrs followed by bromouridine addition during last 30 mins of incubation by TRIzol-reagent based Bru-Seq analysis relative to control; assay type: functional, U-87MG ATCC
[9] = test system: U-87 MG; test: Down regulation of AC124276.2 gene expression in human U87MG cells at 16 uM incubated for 4 hrs followed by bromouridine addition during last 30 mins of incubation by TRIzol-reagent based Bru-Seq analysis relative to control; assay type: functional, U-87MG ATCC
[10] = test system: U-87 MG; test: Down regulation of KIAA0040 gene expression in human U87MG cells at 16 uM incubated for 4 hrs followed by bromouridine addition during last 30 mins of incubation by TRIzol-reagent based Bru-Seq analysis relative to control; assay type: functional, U-87MG ATCC
[11] = test system: A 172; test: Antimigratory activity against human A172 cells at 10 uM measured after 4 hrs by Giemsa staining based transwell migration assay; assay type: functional, cell-based
In short: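 A172 cells (1 x 10^5) were treated with compound and seeded into inserts with 8.0 μm PET membrane in serum-free medium. DMEM with 10% FBS was in the lower well; wells without FBS served as control. After 4 h, migrated cells were Giemsa-stained and imaged at 10X, 5 fields per well.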

[12] = test system: U-87 MG; test: Up regulation of SLC7A11 gene expression in human U87MG cells at 10 uM incubated for 4 hrs followed by bromouridine addition during last 30 mins of incubation by TRIzol-reagent based Bru-Seq analysis relative to control; assay type: functional, U-87MG ATCC; in short: as §1
[13] = test system: U-87 MG; test: Up regulation of CTH gene expression in human U87MG cells at 10 uM incubated for 4 hrs followed by bromouridine addition during last 30 mins of incubation by TRIzol-reagent based Bru-Seq analysis relative to control; assay type: functional, U-87MG ATCC; in short: as §2
[14] = test system: U-87 MG; test: Up regulation of PSAT1 gene expression in human U87MG cells at 10 uM incubated for 4 hrs followed by bromouridine addition during last 30 mins of incubation by TRIzol-reagent based Bru-Seq analysis relative to control; assay type: functional, U-87MG ATCC; in short: as §2
[15] = test system: U-87 MG; test: Down regulation of SLITRK5 gene expression in human U87MG cells at 10 uM incubated for 4 hrs followed by bromouridine addition during last 30 mins of incubation by TRIzol-reagent based Bru-Seq analysis relative to control; assay type: functional, U-87MG ATCC
In short: (§3)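 Nascent transcription (Bru-seq) in U87MG cells: treatment at 10 μM for 4 h, with 2 mM bromouridine added for the final 30 min. Total RNA isolated with TRIzol; Bru-labelled RNA captured using anti-BrdU antibody on magnetic beads, then sequenced. Transcript traces reported as RPKM compared with DMSO-treated cells. Single experiment.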

[16] = test system: U-87 MG; test: Down regulation of KCTD4 gene expression in human U87MG cells at 10 uM incubated for 4 hrs followed by bromouridine addition during last 30 mins of incubation by TRIzol-reagent based Bru-Seq analysis relative to control; assay type: functional, U-87MG ATCC
[17] = test system: U-87 MG; test: Down regulation of ZNF404 gene expression in human U87MG cells at 10 uM incubated for 4 hrs followed by bromouridine addition during last 30 mins of incubation by TRIzol-reagent based Bru-Seq analysis relative to control; assay type: functional, U-87MG ATCC; in short: as §2
[18] = test system: U-87 MG; test: Down regulation of MYBL1 gene expression in human U87MG cells at 10 uM incubated for 4 hrs followed by bromouridine addition during last 30 mins of incubation by TRIzol-reagent based Bru-Seq analysis relative to control; assay type: functional, U-87MG ATCC; in short: as §3
[19] = test system: U-87 MG; test: Down regulation of LRRC63 gene expression in human U87MG cells at 10 uM incubated for 4 hrs followed by bromouridine addition during last 30 mins of incubation by TRIzol-reagent based Bru-Seq analysis relative to control; assay type: functional, U-87MG ATCC
[20] = test system: U-87 MG; test: Down regulation of FPGT gene expression in human U87MG cells at 10 uM incubated for 4 hrs followed by bromouridine addition during last 30 mins of incubation by TRIzol-reagent based Bru-Seq analysis relative to control; assay type: functional, U-87MG ATCC
[21] = test system: U-87 MG; test: Down regulation of HIST1H2BC gene expression in human U87MG cells at 10 uM incubated for 4 hrs followed by bromouridine addition during last 30 mins of incubation by TRIzol-reagent based Bru-Seq analysis relative to control; assay type: functional, U-87MG ATCC
[22] = test system: U-87 MG; test: Down regulation of BBS10 gene expression in human U87MG cells at 10 uM incubated for 4 hrs followed by bromouridine addition during last 30 mins of incubation by TRIzol-reagent based Bru-Seq analysis relative to control; assay type: functional, U-87MG ATCC
[23] = test system: U-87 MG; test: Down regulation of RAD51 gene expression in human U87MG cells at 10 uM incubated for 4 hrs followed by bromouridine addition during last 30 mins of incubation by TRIzol-reagent based Bru-Seq analysis; assay type: functional, cell-based; settings: U-87MG ATCC; in short: as §3
[24] = test system: Protein disulfide-isomerase (Homo sapiens), P07237 [H256A]; test: Inhibition of recombinant human N-terminal His-tagged PDI H256A mutant expressed in Escherichia coli BL21 (DE3) pLysS at 100 uM measured after 1 hr by ANS dye based fluorescence spectra analysis
Sequence of Protein disulfide-isomerase (Homo sapiens), P07237 [H256A] (P07237 whole entry H256A): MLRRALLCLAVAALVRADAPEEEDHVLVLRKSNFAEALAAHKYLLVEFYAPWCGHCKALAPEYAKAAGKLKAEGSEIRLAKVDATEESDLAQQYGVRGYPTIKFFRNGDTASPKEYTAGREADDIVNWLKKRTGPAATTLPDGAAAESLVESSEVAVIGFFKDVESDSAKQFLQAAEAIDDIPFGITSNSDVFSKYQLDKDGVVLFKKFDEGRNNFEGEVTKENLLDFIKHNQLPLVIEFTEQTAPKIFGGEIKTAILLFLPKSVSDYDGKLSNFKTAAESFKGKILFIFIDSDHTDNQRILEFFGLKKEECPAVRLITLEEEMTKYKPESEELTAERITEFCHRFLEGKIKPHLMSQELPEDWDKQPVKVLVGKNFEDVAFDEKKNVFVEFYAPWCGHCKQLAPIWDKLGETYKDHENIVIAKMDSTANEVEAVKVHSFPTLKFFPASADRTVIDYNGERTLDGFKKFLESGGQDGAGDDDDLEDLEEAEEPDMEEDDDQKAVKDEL

Structure (SMILES): COC(=O)c1cccc(/C=C/C(=O)c2cccc(O)c2)c1
- Activity [1]: Active
- fold change (FC) [2]: 21.2
- fold change (FC) [3]: 15
- log2FC [3]: 4.1
- fold change (FC) [4]: 10.2
- fold change (FC) [5]: 5
- fold change (FC) [6]: 1.9
- fold change (FC) [7]: 1.9
- fold change (FC) [8]: 3.3
- fold change (FC) [9]: 2.9
- fold change (FC) [10]: 2.6

Structure (SMILES): CCCCCN(CCCCC)S(=O)(=O)c1ccc(C(=O)/C=C/c2cccc(C#N)c2)cc1
- Activity [11]: Active
- fold change (FC) [12]: 20.8
- fold change (FC) [13]: 17.7
- fold change (FC) [14]: 11.7
- fold change (FC) [15]: 3.6
- fold change (FC) [16]: 2.8
- fold change (FC) [17]: 2.7
- fold change (FC) [18]: 2.6
- fold change (FC) [19]: 2.5
- fold change (FC) [20]: 2.3
- fold change (FC) [21]: 2.3
- fold change (FC) [22]: 2.3
- Activity [23]: Active

- inhibition [24]: Active
Structure (SMILES): CCCCCN(CCCCC)S(=O)(=O)c1ccc(C(=O)/C=C/c2cccc(O)c2)cc1
